The text below walks through data of ChEMBL document CHEMBL5625173, “Antimycobacterial pyridine carboxamides: From design to in vivo activity” (Eur J Med Chem, 2023).

Converted amounts (≈) assume the structure as drawn. The source made the active and inactive calls. The rule behind the calls is not given here.

In data set [1] the test system is Mycobacterium tuberculosis. Kind of data set: Antimycobacterial activity against Mycobacterium tuberculosis H37Rv assessed as decreased synthesis of cyclopropyl-mycolic acid at 1.5 to 6 ug/ml incubated for 24 hrs in presence of 14C acetate by TLC analysis. The following applies: dose 1.5-6 µg/ml. Type of data set: functional, organism-based. A digest of the protocol: (§1)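 Mtb H37Rv cultures exposed to 0, 1.5, 3 or 6 μg/ml compound or its sodium salt for 24 h. 14C acetate then added and cells grown a further 24 h. Lipids and mycolic acids extracted; fatty acids derivatized to methyl esters. Separated by TLC on standard or AgNO3-impregnated plates in Solvent IV and visualized by autoradiography.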

The subject of data set [2] is Mycobacterium tuberculosis. Put plainly: Antimycobacterial activity against Mycobacterium tuberculosis H37Rv assessed as change in phospholipid production at 1.5 to 6 ug/ml incubated for 24 hrs in presence of 14C acetate by TLC analysis. Type of data set: functional, organism-based. The following applies: dose 1.5-6 µg/ml. In a few lines: as §1
For data set [3], the system named is Mycobacterium tuberculosis. Kind of data set: Antimycobacterial activity against Mycobacterium tuberculosis H37Rv assessed as change in trehalose dimycolates production at 1.5 to 6 ug/ml incubated for 24 hrs in presence of 14C acetate by TLC analysis. The data set is classed as functional, organism-based. The following applies: dose 1.5-6 µg/ml. In a few lines: as §1

Data set [4] relates to Mycobacterium tuberculosis. Kind of data set: Antimycobacterial activity against Mycobacterium tuberculosis H37Rv assessed as change in trehalose monomycolates production at 1.5 to 6 ug/ml incubated for 24 hrs in presence of 14C acetate by TLC analysis. The following applies: dose 1.5-6 µg/ml. The data set is classed as functional, organism-based. A digest of the protocol: as §1

The subject of data set [5] is Mycobacterium tuberculosis. Kind of data set: Antimycobacterial activity against Mycobacterium tuberculosis H37Rv at 1 times MIC measured after 15 days in presence of methionine by alamar blue staining based microplate analysis. The data set is classed as functional, organism-based. The settings on record: time 15.0 day.
In data set [6] the test system is Mycobacterium tuberculosis. Kind of data set: Antimycobacterial activity against Mycobacterium tuberculosis H37Rv infected in mouse assessed as reduction in colony formation in spleen at 50 mg/kg administered for 28 days. The settings on record: time 28.0 day. The data set is classed as functional, organism-based. In a few lines: (§2)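 Mice infected intranasally with Mtb H37Rv; infection allowed to develop four weeks. Then dosed for 28 days with sodium salt forms as water solution by gastric tube. Lung and spleen CFU determined and compared with untreated control group.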

Data set [7] has as its system Mycobacterium tuberculosis. Kind of data set: Antimycobacterial activity against Mycobacterium tuberculosis H37Rv assessed as decreased synthesis of methoxy-mycolic acid at 1.5 to 6 ug/ml incubated for 24 hrs in presence of 14C acetate by TLC analysis. Type of data set: functional, organism-based. The settings on record: dose 1.5-6 µg/ml. A digest of the protocol:
as §1

Data set [8] concerns Mycobacterium tuberculosis. Kind of data set: Antimycobacterial activity against Mycobacterium tuberculosis H37Rv infected in mouse assessed as reduction in colony formation in lungs at 50 mg/kg administered for 28 days. The data set is classed as functional, organism-based. The settings on record: time 28.0 day. In a few lines: as §2
The test system of data set [9] is Mycobacterium tuberculosis. Put plainly: Antimycobacterial activity against Mycobacterium tuberculosis H37Rv assessed as decreased synthesis of tri-acylglyerols at 1.5 to 6 ug/ml incubated for 24 hrs in presence of 14C acetate by TLC analysis. The data set is classed as functional, organism-based. The settings on record: dose 1.5-6 µg/ml. A digest of the protocol: as §1

Data set [10] deals with Mycobacterium tuberculosis. Kind of data set: Antimycobacterial activity against Mycobacterium tuberculosis H37Ra by alamar blue staining based microplate analysis. Type of data set: functional. A digest of the protocol:
(§3)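 Microplate Alamar Blue assay. MIC values read at pH 6.6 (neutral). One acidic-pH test at pH 5.6 is footnoted separately.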

Data set [11] deals with Mycobacterium avium. Kind of data set: Antimycobacterial activity against Mycobacterium avium by alamar blue staining based microplate analysis. The data set is classed as functional. In a few lines: as §3
A general note: Alamar Blue is a resazurin reagent that responds to reducing activity.

Data set [12] concerns Mycobacterium tuberculosis. Put plainly: Antimycobacterial activity against Mycobacterium tuberculosis H37Rv at 40 times MIC measured after 15 days in presence of methionine by alamar blue staining based microplate analysis. The data set is classed as functional, organism-based. The settings on record: time 15.0 day.
The subject of data set [13] is Mycobacterium tuberculosis. Kind of data set: Antimycobacterial activity against Mycobacterium tuberculosis H37Rv by alamar blue staining based microplate analysis. The data set is classed as functional. In a few lines:
as §3

For data set [14], the system named is Mycolicibacterium smegmatis. Kind of data set: Antimycobacterial activity against Mycobacterium smegmatis by alamar blue staining based microplate analysis. Type of data set: functional. In a few lines:
(§4)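 Microplate Alamar Blue assay, one of six mycobacterial strains tested (Mtb H37Rv, Mtb H37Ra, M. kansasii, M. avium, M. smegmatis, M. aurum); value reported as MIC.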

Data set [15] relates to Mycolicibacterium aurum. Kind of data set: Antimycobacterial activity against Mycobacterium aurum by alamar blue staining based microplate analysis. The data set is classed as functional. A digest of the protocol:
as §4

Data set [16] can be described thus: Cytotoxicity against human HepG2 cells assessed as inhibition of cell viability. Type of data set: toxicity, cell-based.
Data set [17] in a line: Selectivity index, ratio of IC50 for cytotoxicity against human HepG2 cells to MIC for antimycobacterial activity against Mycobacterium tuberculosis H37Rv. The settings on record: read-out: Selectivity Index. Type of data set: toxicity, cell-based.
In data set [18] the test system is Mycobacterium tuberculosis. Kind of data set: Antimycobacterial activity against Mycobacterium tuberculosis MAT1 by alamar blue staining based microplate analysis. Type of data set: functional.
The nature of data set [19]: Drug metabolism in human liver microsomes assessed as M1 metabolite formation at 90 uM incubated for 3 hrs. Type of data set: ADME, Microsome. A digest of the protocol:
(§5)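 Phase I metabolite identification: ammonium salt of the compound (for solubility) or its lactone, 90 μM, incubated with human liver microsomes for 3 h; metabolites detected by HPLC-MS, positive ion mode, by m/z.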

A short description of data set [20]: Metabolic stability in human liver microsomes assessed as intrinsic clearance at 3 uM incubated for 45 mins by HPLC analysis. The settings on record: read-out: CLH. The data set is classed as ADME, Microsome. A digest of the protocol:
(§6)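 Ammonium salt or lactone, 3 μM, incubated with human liver microsomes at physiological pH; reactions stopped at 0, 5, 15, 30 and 45 min and analysed by HPLC-MS; k, t1/2 and intrinsic clearance calculated from the HPLC-MS records.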

Data set [21] in a line: Drug metabolism in human liver microsomes assessed as M2 metabolite formation at 90 uM incubated for 3 hrs. Type of data set: ADME, Microsome. A digest of the protocol: as §5
A short description of data set [22]: Metabolic stability in human liver microsomes assessed as half life at 3 uM incubated for 45 mins by HPLC-MS analysis. The data set is classed as ADME, Microsome. A digest of the protocol:
as §6
On the technique in general: Microsomes from liver hold many membrane-bound enzymes, among them those of drug oxidation.

The test system of data set [23] is Mycobacterium kansasii. Kind of data set: Antimycobacterial activity against Mycobacterium kansasii by alamar blue staining based microplate analysis. The data set is classed as functional. In a few lines:
as §4

Data set [24] has as its system Mycobacterium tuberculosis. Put plainly: Antimycobacterial activity against Mycobacterium tuberculosis IZAK by alamar blue staining based microplate analysis. Type of data set: functional.
Data set [25] in a line: Drug metabolism in human liver microsomes assessed as M3 metabolite formation at 90 uM incubated for 3 hrs. Type of data set: ADME, Microsome. A digest of the protocol: as §5

On to `O=C(Nc1ccc(C(=O)O)c(O)c1)c1ccc2ccccc2n1`, for which the outcome in data set [1], in data set [6], in data set [7] and in [9] was Active. Also, the result in data set [2], in [3], in data set [4], in data set [5] and in [8] was inactive.

Broadly, the MIC is the least concentration at which growth counts as inhibited. Lower therefore signals greater potency. Broadly, the IC50 is the concentration that gives 50% inhibition. Take `Nc1ccc(C(=O)O)c(O)c1` [AMINOSALICYLIC ACID]: the minimal inhibitory concentration (MIC) in data set [10] stood at 0.25 µg/mL (≈ 1.63 µM); in data set [11], 3.13 µg/mL (≈ 20.4 µM); in data set [13] it was 3.13 µg/mL (≈ 20.4 µM); in data set [14], 500 µg/mL (≈ 3270 µM); in data set [15], 250 µg/mL (≈ 1630 µM). In addition, in data set [12], the result was inactive. In data set [16], the half-inhibitory concentration (IC50) was greater than 1270 µM. Also, the selectivity ratio in [17] stood at 62.1.

By half-life is commonly meant the time in which the quantity being followed falls by half. As to `O=C(Nc1ccc2c(c1)OCOC2=O)c1ccc2ccccc2n1`, the minimum inhibitory concentration (MIC) is 50 µg/mL (≈ 156 µM) in [18]; 1.98 µg/mL (≈ 6.18 µM) in data set [10]; greater than 100 µg/mL in data set [11]; 1.56 µg/mL (≈ 4.87 µM) in data set [13]; no less than 250 µg/mL in data set [14]; no less than 250 µg/mL in data set [15]. The values for the minimum inhibitory concentration (MIC) in [23] and in [24] were greater than 100 µg/mL and 50 µg/mL (≈ 156 µM), respectively. Further, the Drug metabolism entry in [19], in data set [21] and in [25] was “Metabolite_Detected” each time. The microsomal CLint at 3 µM in data set [20] was 122 µL/min/mg. In [22], the half-life at 3 µM was 11 min. The concentration for half-maximal inhibition (IC50) in data set [16] was greater than 25 µM. In addition, in [17], the selectivity ratio is greater than 5.1.
